Data reported in ChEMBL document CHEMBL4834399, “Pharmacokinetics of Eleven Kratom Alkaloids Following an Oral Dose of Either Traditional or Commercial Kratom Products in Rats” (J Nat Prod, 2021).
pKi: −log10 of the molar value.

Assays:
[1] = AUC(0 to 24 hrs) in Sprague-Dawley rat plasma at <0.1 mg/kg, po administered as LKT formulation measured for 24 hrs by UPLC-MS/MS analysis; assay type: ADME, organism-based; set-up: route oral, time 24 hrs, dose <0.1
[2] = Cmax in Sprague-Dawley rat plasma at <0.1 mg/kg, po administered as LKT formulation measured for 24 hrs by UPLC-MS/MS analysis; assay type: ADME, organism-based; set-up: route oral, time 24 hrs, dose <0.1
Summary of the method: (§1)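 Jugular-cannulated male SD rats (225 ± 25 g, n = 4) were fasted 12–16 h and given one oral gavage of LKT (366 mg/kg) or OPMS liquid (0.8 mL/kg) in water at 4 mL/kg, with dosing normalized to MTG human equivalent dose. Plasma was sampled from predose to 24 h and measured by UPLC–MS/MS (LLOQ 1 ng/mL). Cmax and Tmax were read from the observed data; Cmax/dose was also reported. Mean ± SEM.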

[3] = Tmax in Sprague-Dawley rat plasma at <0.1 mg/kg, po administered as LKT formulation measured for 24 hrs by UPLC-MS/MS analysis; assay type: ADME, organism-based; summary of the method: as §1
[4] = AUC(0 to 24 hrs) in Sprague-Dawley rat plasma at <0.1 mg/kg, po administered as OPMS liquid formulation measured for 24 hrs by UPLC-MS/MS analysis; assay type: ADME, organism-based; set-up: route oral, time 24 hrs, dose <0.1
[5] = Stability of the compound in rat plasma assessed as drug recovery; assay type: ADME, cell-free
[6] = Stability of the compound in water-methanol mixture (1:1) assessed as drug recovery; assay type: physicochemical; settings: buffer
[7] = Cmax in Sprague-Dawley rat plasma at <0.1 mg/kg, po administered as OPMS liquid formulation measured for 24 hrs by UPLC-MS/MS analysis; assay type: ADME, organism-based; set-up: route oral, time 24 hrs, dose <0.1; summary of the method: as §1
[8] = Tmax in Sprague-Dawley rat plasma at <0.1 mg/kg, po administered as OPMS liquid formulation measured for 24 hrs by UPLC-MS/MS analysis; assay type: ADME, organism-based; summary of the method: as §1
[9] = Dose normalized Cmax in Sprague-Dawley rat plasma at 2.03 mg/kg, po administered as LKT formulation measured for 24 hrs by UPLC-MS/MS analysis; assay type: ADME, organism-based; settings: in vivo; summary of the method: as §1
[10] = Dose normalized Cmax in Sprague-Dawley rat plasma at 2.24 mg/kg, po administered as OPMS liquid formulation measured for 24 hrs by UPLC-MS/MS analysis; assay type: ADME, organism-based; settings: in vivo; summary of the method: as §1
[11] = Dose normalized AUC(0 to 24 hrs) in Sprague-Dawley rat plasma at 2.24 mg/kg, po administered as OPMS liquid formulation measured for 24 hrs by UPLC-MS/MS analysis; assay type: ADME, organism-based; settings: in vivo
[12] = Dose normalized AUC(0 to 24 hrs) in Sprague-Dawley rat plasma at 2.03 mg/kg, po administered as LKT formulation measured for 24 hrs by UPLC-MS/MS analysis; assay type: ADME, organism-based; settings: in vivo
[13] = AUC(0 to 24 hrs) in Sprague-Dawley rat plasma at 2.03 mg/kg, po administered as LKT formulation measured for 24 hrs by UPLC-MS/MS analysis; assay type: ADME, organism-based; set-up: route oral, time 24 hrs, dose 2.03 mg/kg
[14] = Tmax in Sprague-Dawley rat plasma at 2.24 mg/kg, po administered as OPMS liquid formulation measured for 24 hrs by UPLC-MS/MS analysis; assay type: ADME, organism-based; summary of the method: as §1
[15] = Cmax in Sprague-Dawley rat plasma at 2.03 mg/kg, po administered as LKT formulation measured for 24 hrs by UPLC-MS/MS analysis; assay type: ADME, organism-based; set-up: route oral, dose 2.03 mg/kg, time 24 hrs; summary of the method: as §1
[16] = Cmax in Sprague-Dawley rat plasma at 2.24 mg/kg, po administered as OPMS liquid formulation measured for 24 hrs by UPLC-MS/MS analysis; assay type: ADME, organism-based; set-up: route oral, dose 2.24 mg/kg, time 24 hrs; summary of the method: as §1
[17] = Tmax in Sprague-Dawley rat plasma at 2.03 mg/kg, po administered as LKT formulation measured for 24 hrs by UPLC-MS/MS analysis; assay type: ADME, organism-based; summary of the method: as §1
[18] = AUC(0 to 24 hrs) in Sprague-Dawley rat plasma at 2.24 mg/kg, po administered as OPMS liquid formulation measured for 24 hrs by UPLC-MS/MS analysis; assay type: ADME, organism-based; set-up: route oral, time 24 hrs, dose 2.24 mg/kg
Cytochrome P450 2D6 = Cytochrome P450 2D6 (Homo sapiens, UniProt P10635); assay: Inhibition of CYP2D6 in human liver microsomes assessed as inhibition of dextromethorphan O-demethylation using dextromethorphan as substrate preincubated for 5 mins followed by NADPH addition by UPLC-MS/MS analysis; assay type: ADME
Cytochrome P450 2D6, sequence (P10635 whole entry): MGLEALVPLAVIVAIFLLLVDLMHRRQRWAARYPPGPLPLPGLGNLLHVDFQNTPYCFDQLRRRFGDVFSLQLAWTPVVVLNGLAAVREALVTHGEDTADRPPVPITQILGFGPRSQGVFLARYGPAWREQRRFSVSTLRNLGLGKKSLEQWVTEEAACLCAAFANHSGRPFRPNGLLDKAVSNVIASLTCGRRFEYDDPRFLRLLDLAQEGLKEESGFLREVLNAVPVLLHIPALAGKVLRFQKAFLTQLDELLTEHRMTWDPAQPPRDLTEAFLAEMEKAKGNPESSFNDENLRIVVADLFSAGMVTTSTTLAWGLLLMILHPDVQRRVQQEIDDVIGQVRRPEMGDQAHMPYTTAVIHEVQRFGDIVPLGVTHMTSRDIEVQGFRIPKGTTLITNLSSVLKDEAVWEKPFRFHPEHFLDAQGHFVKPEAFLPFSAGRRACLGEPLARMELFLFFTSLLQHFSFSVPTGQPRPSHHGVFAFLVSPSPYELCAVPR

[19] = Tmax in Sprague-Dawley rat plasma at 9.6 mg/kg, po administered as OPMS liquid formulation measured for 24 hrs by UPLC-MS/MS analysis; assay type: ADME, organism-based; summary of the method: as §1
[20] = Dose normalized Cmax in rat plasma at 20 mg/kg, po administered as LKT formulation; assay type: ADME, organism-based; settings: in vivo
[21] = Dose normalized Cmax in Sprague-Dawley rat plasma at 9.6 mg/kg, po administered as OPMS liquid formulation measured for 24 hrs by UPLC-MS/MS analysis; assay type: ADME, organism-based; settings: in vivo; summary of the method: as §1
[22] = rat, in vivo, po, 5.73 mg/kg, 24 h
[23] = Cmax in Sprague-Dawley rat plasma at 5.73 mg/kg, po administered as LKT formulation measured for 24 hrs by UPLC-MS/MS analysis; assay type: ADME, organism-based; set-up: route oral, dose 5.73 mg/kg, time 24 hrs; summary of the method: as §1
[24] = rat, in vivo, po, 9.6 mg/kg, 24 h
[25] = Cmax in Sprague-Dawley rat plasma at 9.6 mg/kg, po administered as OPMS liquid formulation measured for 24 hrs by UPLC-MS/MS analysis; assay type: ADME, organism-based; set-up: route oral, dose 9.6 mg/kg, time 24 hrs; summary of the method: as §1
[26] = AUC(0 to 24 hrs) in Sprague-Dawley rat plasma at 5.73 mg/kg, po administered as LKT formulation measured for 24 hrs by UPLC-MS/MS analysis; assay type: ADME, organism-based; set-up: route oral, time 24 hrs, dose 5.73 mg/kg
[27] = Dose normalized AUC(0 to 24 hrs) in Sprague-Dawley rat plasma at 5.73 mg/kg, po administered as LKT formulation measured for 24 hrs by UPLC-MS/MS analysis; assay type: ADME, organism-based; settings: in vivo
[28] = Dose normalized AUC(0 to 24 hrs) in Sprague-Dawley rat plasma at 9.6 mg/kg, po administered as OPMS liquid formulation measured for 24 hrs by UPLC-MS/MS analysis; assay type: ADME, organism-based; settings: in vivo
[29] = AUC(0 to 24 hrs) in Sprague-Dawley rat plasma at 9.6 mg/kg, po administered as OPMS liquid formulation measured for 24 hrs by UPLC-MS/MS analysis; assay type: ADME, organism-based; set-up: route oral, time 24 hrs, dose 9.6 mg/kg
[30] = Tmax in Sprague-Dawley rat plasma at 5.73 mg/kg, po administered as LKT formulation measured for 24 hrs by UPLC-MS/MS analysis; assay type: ADME, organism-based; summary of the method: as §1
[31] = Dose normalized AUC in rat plasma at 20 mg/kg, po administered as LKT formulation; assay type: ADME, organism-based; settings: in vivo
[32] = Dose normalized Cmax in Sprague-Dawley rat plasma at 5.73 mg/kg, po administered as LKT formulation measured for 24 hrs by UPLC-MS/MS analysis; assay type: ADME, organism-based; settings: in vivo; summary of the method: as §1
[33] = Cmax in Sprague-Dawley rat plasma at […], po administered as OPMS liquid formulation measured for 24 hrs by UPLC-MS/MS analysis; assay type: ADME, organism-based; set-up: route oral, time 24 hrs, dose 0.18 mg/kg
[34] = Dose normalized AUC(0-24 hrs) in po dosed rat plasma; assay type: ADME, organism-based; settings: in vivo
[35] = Tmax in Sprague-Dawley rat plasma at […], po administered as OPMS liquid formulation measured for 24 hrs by UPLC-MS/MS analysis; assay type: ADME, organism-based; settings: dose 0.18 mg/kg
[36] = Dose normalized Cmax in Sprague-Dawley rat plasma at 0.13 mg/kg, po administered as LKT formulation measured for 24 hrs by UPLC-MS/MS analysis; assay type: ADME, organism-based; settings: in vivo; summary of the method: as §1
[37] = Dose normalized Cmax in po dosed rat plasma; assay type: ADME, organism-based; settings: in vivo
[38] = Dose normalized AUC(0 to 24 hrs) in Sprague-Dawley rat plasma at […], po administered as OPMS liquid formulation measured for 24 hrs by UPLC-MS/MS analysis; assay type: ADME, organism-based; settings: in vivo, dose 0.18 mg/kg
[39] = AUC(0 to 24 hrs) in Sprague-Dawley rat plasma at […], po administered as OPMS liquid formulation measured for 24 hrs by UPLC-MS/MS analysis; assay type: ADME, organism-based; set-up: route oral, dose 0.18 mg/kg, time 24 hrs
[40] = Dose normalized Cmax in Sprague-Dawley rat plasma at […], po administered as OPMS liquid formulation measured for 24 hrs by UPLC-MS/MS analysis; assay type: ADME, organism-based; settings: in vivo, dose 0.18 mg/kg
[41] = AUC(0 to 24 hrs) in Sprague-Dawley rat plasma at 0.13 mg/kg, po administered as LKT formulation measured for 24 hrs by UPLC-MS/MS analysis; assay type: ADME, organism-based; set-up: route oral, time 24 hrs, dose 0.13 mg/kg
[42] = Dose normalized AUC(0 to 24 hrs) in Sprague-Dawley rat plasma at 0.13 mg/kg, po administered as LKT formulation measured for 24 hrs by UPLC-MS/MS analysis; assay type: ADME, organism-based; settings: in vivo
[43] = Tmax in Sprague-Dawley rat plasma at 0.13 mg/kg, po administered as LKT formulation measured for 24 hrs by UPLC-MS/MS analysis; assay type: ADME, organism-based; summary of the method: as §1

CC[C@@H]1CN2CC[C@@]3(O)C(=Nc4cccc(OC)c43)[C@@H]2C[C@@H]1/C(=C\OC)C(=O)OC
AUC(0-t) at 24 h [1]: 17.4 ng·h/mL
Cmax [2]: 4.3 ng/mL
Tmax [3]: 0.9 h
AUC(0-t) at 24 h [4]: 41 ng·h/mL
Drug recovery [5]: > 90%
Drug recovery [6]: > 80%
Cmax [7]: 4 ng/mL
Tmax [8]: 3.1 h

CC[C@@H]1CN2CCc3c([nH]c4cccc(OC)c34)[C@H]2C[C@@H]1/C(=C\OC)C(=O)OC
Cmax/dose [9]: 10.4 kg·ng/mL/mg
Cmax/dose [10]: 10.8 kg·ng/mL/mg
AUC/dose [11]: 101.2 kg·ng·h/mL/mg
AUC/dose [12]: 52.9 kg·ng·h/mL/mg
Drug recovery [5]: > 90%
AUC(0-t) at 24 h [13]: 107 ng·h/mL
Tmax [14]: 3.2 h
Drug recovery [6]: > 80%
Cmax [15]: 21.1 ng/mL
Cmax [16]: 23.8 ng/mL
Tmax [17]: 1.8 h
AUC(0-t) at 24 h [18]: 223 ng·h/mL

CC[C@@H]1CN2CCc3c([nH]c4cccc(OC)c34)[C@@H]2C[C@@H]1/C(=C\OC)C(=O)OC
pKi (Cytochrome P450 2D6): 5.96
Tmax [19]: 3.1 h
Cmax/dose [20]: 46.5 ng/mL
Drug recovery [5]: > 90%
Cmax/dose [21]: 11.7 kg·ng/mL/mg
Drug metabolism [22]: 3.4%
Cmax [23]: 63.8 ng/mL
Drug metabolism [24]: 3.1%
Cmax [25]: 112 ng/mL
AUC(0-t) at 24 h [26]: 480 ng·h/mL
AUC/dose [27]: 83.7 kg·ng·h/mL/mg
AUC/dose [28]: 136.1 kg·ng·h/mL/mg
Drug recovery [6]: > 80%
AUC(0-t) at 24 h [29]: 1310 ng·h/mL
Tmax [30]: 1.3 h
AUC/dose [31]: 213.1 kg·ng·h/mL/mg
Cmax/dose [32]: 11.1 kg·ng/mL/mg

COC(=O)C1=CO[C@@H](C)[C@H]2CN3CC[C@]4(C(=O)Nc5ccccc54)[C@@H]3C[C@H]12
Drug recovery [5]: > 90%
Drug recovery [6]: > 80%

CC[C@@H]1CN2CCc3c([nH]c4ccccc34)[C@@H]2C[C@@H]1/C(=C\OC)C(=O)OC [CORYNANRHEIDINE]
Cmax at 24 h [33]: 3.1 ng/mL
AUC/dose [34]: 138.8 kg·ng·h/mL/mg
Drug recovery [5]: > 90%
Tmax at 24 h [35]: 3.1 h
Cmax/dose [36]: 14 kg·ng/mL/mg
Drug recovery [6]: > 80%
Cmax/dose [37]: 10.7 ng/mL
AUC/dose [38]: 152.2 kg·ng·h/mL/mg
AUC(0-t) at 24 h [39]: 30.4 ng·h/mL
Cmax/dose [40]: 15.6 kg·ng/mL/mg
AUC(0-t) at 24 h [41]: 8.2 ng·h/mL
AUC/dose [42]: 63.1 kg·ng·h/mL/mg
Tmax [43]: 1 h
